# CHO parental Ca: ATP-evoked calcium signal inhibitors, parental CHO, primary screen, counter-screen for OX1R antagonist project, cell-based, fluorescence, Fluo-8 calcium dye; parental CHO-K1, ATP-induced calcium, Fluo-8 fluorescence; inhibition, % at 5.6 µM; actives 0.63% (n = 330,000);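 active means inhibition above that plate's mean sample inhibition plus 3 SD, cut at about 26% in these data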;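 further: 0% = ATP-challenged DMSO wells and 100% = DMSO wells without ATP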
#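 material = parental CHO cells | also added = ATP as calcium-mobilizing challenge | dosing = single point at 5.6 µM | detection = intracellular calcium via Fluo-8 no-wash fluorescent dye | read-out = % inhibition | benchmarks = low control ATP plus DMSO, high control DMSO only | repeats = one well per compound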
# TAAR1 ag: human TAAR1 agonists, primary screen, Fluo-8 calcium fluorescence, CHO RD-HGA16 cells; vehicle wells 0%, saturating PEA agonist 100%; actives 0.99% (n = 360,000); AID 624467, 2012; activation, % at 3 µM; Trace amine-associated receptor 1 (Homo sapiens), Q96RJ0;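 active means activation above the mean activation of all test compounds in the run plus 3 SD, cut at about 38% in these data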
#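 System: CHO RD-HGA16 cells carrying human TAAR1 plus Gα16; Incubation: 17-24 h seeding, 75 min 37 °C dye, 30 min RT; Measured by: Fluo-8 fluorescence, 5 s baseline then 140 s kinetic read; Control set: DMSO and PEA EC100; Replication: single well for each compound.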
# OX1R antag-1: OX1R (HCRTR1) antagonists, primary screen, fluorescence, CHO/OX1R cells, Fluo-8 calcium, orexin A; actives 0.43% (n = 330,000); inhibition, % at 5 µM; Orexin/Hypocretin receptor type 1 (Homo sapiens), O43613; AID 434989, 2010; Fluo-8 calcium fluorescence;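 active means inhibition above its plate's threshold, mean inhibition of all tested compounds on the plate plus 3 SD, cut at about 37% in these data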;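 further: 0% = orexin A challenge wells and 100% = SB-334867-A antagonist wells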
# Target sequence (O43613 whole entry, looked up): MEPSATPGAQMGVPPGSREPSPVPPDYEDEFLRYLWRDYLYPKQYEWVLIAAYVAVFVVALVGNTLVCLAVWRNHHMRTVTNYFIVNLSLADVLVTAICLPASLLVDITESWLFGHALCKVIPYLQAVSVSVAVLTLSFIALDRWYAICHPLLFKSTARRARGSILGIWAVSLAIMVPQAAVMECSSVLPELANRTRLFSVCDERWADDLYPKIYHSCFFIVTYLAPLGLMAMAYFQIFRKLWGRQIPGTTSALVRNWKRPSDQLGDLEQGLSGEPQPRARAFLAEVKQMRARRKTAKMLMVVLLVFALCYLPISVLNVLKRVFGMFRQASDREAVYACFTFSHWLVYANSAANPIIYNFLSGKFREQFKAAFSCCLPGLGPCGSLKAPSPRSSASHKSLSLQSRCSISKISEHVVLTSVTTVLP
# TAAR1 antag: human TAAR1 antagonists, primary screen, Fluo-8 calcium fluorescence, CHO RD-HGA16 cells | Trace amine-associated receptor 1 (Homo sapiens), Q96RJ0 | antagonist | inhibition, % at 3 µM | actives 1.5% (n = 360,000);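 active means inhibition above a per-plate cutoff, the mean inhibition of test compounds on that plate plus 3 SD, cut at about 49% in these data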;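 further: 0% = DMSO plus EC80 beta-PEA response and 100% = DMSO alone without agonist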
#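 Material: RD-HGA16 CHO cells with stable hTAAR1 and Gα16; Dosing: single nominal final test compound concentration of 3 µM; Schedule: seeding 17-24 h prior, 75-min 37 °C, 30-min RT dye loading; Detection: kinetic Fluo-8 calcium fluorescence measurement; Measure: % inhibition from peak post-agonist over basal fluorescence ratio; Benchmarks: vehicle and agonist controls.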
# OX1R antag-2: antagonists of human orexin 1 receptor (OX1R) | inhibition, % at 6.6 µM | AID 485270, 2010 | Orexin/Hypocretin receptor type 1 (Homo sapiens), O43613 | OX1R-expressing cells, FRET antagonist read-out | actives 1.8% (n = 330,000); in the data active means inhibition mostly above about 38%, no sharp cut-off; inactive means mostly below about 40%;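 further: 0% = agonist challenge alone and 100% = reference antagonist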
# * = called active by the depositor; · = no result shown. Shown are actives, neighbours in structure and some others; about 3.9% of the full set was active somewhere.
SMILES,CHO parental Ca,TAAR1 ag,OX1R antag-1,TAAR1 antag,OX1R antag-2
OC(c1nc2ccccc2[nH]1)C(O)c1nc2ccccc2[nH]1 (stereo not given),-16,5,-18,-13,-8
CC(C)C[C@@H]1CN(CCCC[C@H]2CNC(=O)C(=O)N2CCC2CCCCC2)C(=O)C(=O)N1Cc1ccccc1,·,1,·,-9,·
O=C(NC(Nc1nc2ccc([N+](=O)[O-])cc2s1)(C(F)(F)F)C(F)(F)F)c1ccccc1Cl,33*,7,25,55*,90*
CCCOc1ccc(-c2c(C(=O)N/N=C/c3ccccc3)nnn2-c2nonc2N)cc1,-2,0,-19,-46,13
COc1ccc(N(C)S(=O)(=O)c2cccc(C(=O)OCC(=O)c3c(N)n(C)c(=O)n(C)c3=O)c2)cc1,0,18,20,73*,13
CCOC(=O)N1CCC(=NNc2ccc(S(N)(=O)=O)cc2[N+](=O)[O-])CC1,-2,5,-2,-10,59*
O=C(CNC(=O)c1ccco1)N=Nc1c(O)[nH]c2ccc(Br)cc12,-10,38*,-8,-26,36*
COc1ccc(-c2cc(C)nc(SCc3cccc(C(=O)O)c3)n2)cc1,5,2,3,-20,16
Cc1cccc(C)c1NC(=O)C1(C)CSCC(=O)N1CCc1ccccc1F (stereo not given),·,3,·,4,·
CC(=O)NC(=S)c1c(N)n(Cc2ccccc2)c(=O)n(C)c1=O,-8,·,-39,·,4
Nc1nc(NCc2ccc(Cl)cc2)nc(NCCO)c1[N+](=O)[O-],-25,45*,-30,-30,20
O=C(NCc1ccco1)c1ccc2sc([C@H]3C[C@H](O)[C@@H](CO)O3)nc2c1,·,4,·,-32,·
NS(=O)(=O)c1ccc(N=Nc2c[nH]c(=O)c(O)c2)cc1,3,6,5,-4,42*
CCCCCCC12C(=Cc3cc(C)ccc31)c1ccccc1C(CC(=O)NCc1ccccc1)N2C(=O)OC (stereo not given),·,-1,·,-15,·
CCCS(=O)(=O)NC(=O)C1(C)CCN(C(=O)c2cccc(C)c2C)C1 (stereo not given),·,0,·,-1,·
COc1ccc(C2=Nn3c(nnc3-c3ccccc3F)SC2)cc1OC1CCCC1,-12,3,32,66*,23
COCCOC(=O)c1c(C)nc(SCC(=O)Nc2cccc3ccccc23)c(C#N)c1-c1ccco1,-29,2,-24,51*,13
O=C(Nc1ccc(N2CCOCC2)c(Cl)c1)c1ccc(-n2cnnc2)cc1,3,2,-6,1,15
Nc1nc(SCC(=O)c2ccc([N+](=O)[O-])cc2)n[nH]1,-9,2,-5,10,49*
CC(OC(=O)c1ccccc1Nc1ccc(SC(F)F)cc1)C(N)=O (stereo not given),47*,11,29,31,36
COc1cc(/C=C/C(=O)OCC(=O)N2c3ccccc3NC(=O)C2(C)C)cc(OC)c1OC,-8,27,12,64*,39*
O=C(N/N=C/c1ccc(O)cc1)c1ccc(NC(=O)c2ccccc2Br)cc1,-2,3,-7,37,19
CC(=O)Nc1ccc(-c2ccnc3c2CC(C)(C(=O)NCc2ccc(N(C)C)cc2)O3)cc1 (stereo not given),·,0,·,-5,·
CCOC(=O)Cn1c(=O)oc2cc(S(=O)(=O)NCCc3ccc(C)cc3)ccc21,1,10,-18,21,10
CC(C)n1nnnc1C1c2ccccc2C(=O)N1C1CC1 (stereo not given),·,0,·,-9,·
SMILES,CHO parental Ca,TAAR1 ag,OX1R antag-1,TAAR1 antag,OX1R antag-2
COc1ccc(CC(=O)Nc2ccc(S(=O)(=O)Nc3cc(C)nc(C)n3)cc2)cc1OC,·,1,·,-19,·
Cc1cc(C(=O)N/N=C/c2cccc([N+](=O)[O-])c2O)n[nH]1,-17,-1,-15,15,39
O=c1[nH][nH]c(=O)c2c1[nH]c(=S)n2Cc1ccccc1,·,1,·,-11,·
c1ccc(-c2nc3ccccc3o2)nc1,-5,0,-2,-9,8
N#Cc1cccc(C=C(C(=O)c2ccccc2)c2ccccc2)c1,·,0,·,32,·
CCCNNC(=O)C(O)(c1ccccc1)c1ccccc1,1,-1,-15,5,29
Cc1ccc(NC(=O)C2(S(=O)(=O)c3ccc(Cl)cc3)CC2)cc1,-4,-1,-27,-2,14
CC1CCN(C(=O)c2ncn3c2C(=O)NC[C@@H]3C)CC1,·,3,·,1,·
CC1(C)CC(NC(=O)COc2ccc([N+](=O)[O-])cc2)CC(C)(C)N1,-11,5,-22,-2,20
CCN(CC(=O)Nc1c(F)cccc1F)C(=O)CCc1nc2sc3c(c2c(=O)[nH]1)CCCC3,-3,2,-5,-18,67*
O=C1C(NS(=O)(=O)c2ccc(Br)cc2)=C(N2CCCCC2)C(=O)c2ccccc21,-29,-4,-34,-23,53*
CC(C)(C)c1ccc(NC(=O)COC(=O)C2(C)CC2(Cl)Cl)cc1 (stereo not given),3,8,-6,52*,18
O=C1C(Cl)=C(NCCCN2CCOCC2)C(=O)N1CCc1ccccc1,-25,7,-34,-1,11
O=c1[nH]c(/C=C\c2cccnc2)c([N+](=O)[O-])c(=O)[nH]1,5,13,1,0,54*
COc1ccccc1NC(=O)N(C)C[C@@H]1OCc2cnnn2CCCC(=O)N([C@@H](C)CO)C[C@H]1C,·,2,·,0,·
C=CCN1C(=O)S/C(=C/c2ccc(Sc3nc4ccccc4[nH]3)o2)C1=O,27,18,47*,39,41
O=C1c2sc3nc4ccccc4n3c2C(=O)N1c1ccccc1Cl,-29,10,-25,15,64*
COc1cccc(CN2CCC2(C)C(=O)Nc2ccc(C)c(O)c2)c1F (stereo not given),·,-3,·,5,·
COc1ccc(CCNc2oc(Cc3ccccc3)nc2C#N)cc1OC,-20,2,-26,27,30
CCCC(=O)Nc1cccc(NC(=O)c2ccc([N+](=O)[O-])cc2Cl)c1,-8,2,-23,2,62*
Cc1cccc(OCC(=O)NCC(=O)N/N=C/c2c(C)[nH]c3ccccc23)c1,0,8,21,52*,12
COc1ccc2c3c(cccc13)OC2=O,-1,6,-8,-14,15
COc1ccc(C(=O)c2cnc(/N=C/N(C)C)s2)cc1,4,12,-10,2,46*

# Screening data from PubChem.
